High-throughput results from PubChem.
An excerpt weighted towards active compounds, which were near 2.4% of everything screened.
SUMO1 PPI mod = modulators of human SUMO1-mediated protein-protein interactions. SUMO1 binding to a labelled peptide, TR-FRET, 1 h. 0.33% of 360,000 active. P63165. inhibition, % at 20 µM. AID 602429; in the data active = inhibition above about 37%
STEP block = inhibitors of human striatal-enriched phosphatase STEP | P54829 | recombinant STEP, OMFP fluorogenic substrate, fluorescence | inhibition, % at 20 µM | 0.25% of 360,000 active | AID 588621;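 active = inhibition at 20 µM, scaled per plate between control wells, above about 37%, limit read from the data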;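 also: 0% = DMSO with enzyme and substrate and 100% = substrate only without enzyme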
Target sequence (P54829 whole entry, looked up): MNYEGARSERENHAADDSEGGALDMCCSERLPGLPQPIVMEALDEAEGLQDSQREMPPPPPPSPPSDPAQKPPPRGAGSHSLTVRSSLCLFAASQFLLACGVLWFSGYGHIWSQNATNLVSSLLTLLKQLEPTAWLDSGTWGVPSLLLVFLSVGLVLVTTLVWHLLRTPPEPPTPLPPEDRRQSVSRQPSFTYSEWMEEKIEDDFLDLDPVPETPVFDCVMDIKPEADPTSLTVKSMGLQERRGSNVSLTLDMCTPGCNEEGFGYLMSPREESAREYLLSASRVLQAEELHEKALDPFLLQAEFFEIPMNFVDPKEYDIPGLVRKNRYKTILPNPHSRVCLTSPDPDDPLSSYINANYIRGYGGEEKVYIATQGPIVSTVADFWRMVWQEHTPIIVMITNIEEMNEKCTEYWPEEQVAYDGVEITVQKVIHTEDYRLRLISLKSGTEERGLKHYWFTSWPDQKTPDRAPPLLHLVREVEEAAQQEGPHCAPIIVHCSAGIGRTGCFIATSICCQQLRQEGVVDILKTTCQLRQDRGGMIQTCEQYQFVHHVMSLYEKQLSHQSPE
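System: STEP phosphatase, cell-free reaction; Buffer or medium: Bis-Tris pH 6.0 buffer with DTT, detergent; Incubation: 20 min at room temperature, dark; Measured by: fluorescence, 480/540 nm.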
LMPTP inh = LMPTP (human) inhibition. P24666. recombinant LMPTP-A, OMFP fluorogenic substrate, fluorescence intensity. inhibition, % at 20 µM. 0.22% of 360,000 active. AID 651560;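 active = compounds that cut the enzyme signal by at least half of the control window in the single-dose screen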;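 also: plate controls were DMSO wells with enzyme plus substrate for no effect and substrate without enzyme for full effect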
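Assay system: LMPTP-A, protein tyrosine phosphatase of low molecular weight / Medium: pH 6.0 Bis-Tris buffer with DTT and Triton X-100 / Schedule: 50 min enzyme reaction at room temperature, protected from light / Measured by: endpoint fluorescence intensity from OMFP dephosphorylation / Read-out basis: % inhibition relative to no-enzyme and uninhibited control wells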
NadD block = NadD (S. aureus) enzyme inhibition; 0.78% of 360,000 active; inhibition, % at 20 µM; purified NadD enzyme, colorimetric absorbance read-out; in the data active = inhibition above about 26%
Scp1 inh = blocks human Scp-1 phosphatase activity; Recombinant Scp1, phosphopeptide, malachite green phosphate absorbance; inhibition, % at 20 µM; 0.88% of 340,000 active; AID 493091;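 active = inhibition above about 50% at 20 µM, limit read from the data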;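 also: plate controls were DMSO wells with enzyme for no effect and wells lacking enzyme for full effect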
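Times: enzyme reaction 45 min at room temperature, colour 5 min, stabilisation 30 min. Material: SCP-1 catalytic fragment, aa 76-261. Medium: Acidic Tris acetate buffer with magnesium and detergent. Signal: colorimetric free-phosphate detection, absorbance 630 nm. Read-out basis: % inhibition of SCP-1 phosphate liberation. Reagent: Phosphorylated 17-residue peptide substrate.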
DNMT1 inh = blocks human DNA methyltransferase DNMT1. inhibition (reported as % activation of signal), % at 10 µM. 0.83% of 360,000 active. P26358. DNMT1 molecular beacon, Hinp1I cleavage, fluorescence; in the data active = inhibition above about 50%
NadD inh conf = NadD (S. aureus) inhibition, single concentration confirmation; shares compounds with NadD block; purified S. aureus NadD, colorimetric enzyme assay; inhibition, % at 20 µM; 13% of 2,000 active; in the data active = inhibition mostly above about 42%, no sharp cut-off; inactive = mostly below about 42%
Numbers without * were called inactive; · = no result given.

SMILES	SUMO1 PPI mod	STEP block	LMPTP inh	NadD block	Scp1 inh	DNMT1 inh	NadD inh conf
CN(C)C(CNC(=O)c1ccccc1OCc1ccc(Cl)cc1)c1ccco1 (stereo unspecified)	1.0	-3.0	0.5	-3.7	-3.5	0.6	·
O=c1[nH]nnc2c1ncn2C1OC(CO)C(O)C1O (stereo unspecified)	5.2	1.0	0.4	0.7	·	-0.6	·
O=[N+]([O-])c1ccc(/C=N/Nc2ccnc3cc(Cl)ccc23)o1	-16.8	0.5	8.2	26.8	-0.6	19.6	·
FC(F)(F)c1ccccc1Cc1c(-c2ccco2)nc2ccc(Br)cn12	-5.3	-4.4	1.0	37.0*	·	20.9	11.0
O=C(Cc1cccc2ccccc12)N/N=C/c1ccc2cccc(O)c2n1	-6.4	3.0	5.3	29.7*	-1.7	2.7	37.3
Cc1ccc(Nc2nc(Nc3ccc(C)cc3)nc(SC3=NCCS3)n2)cc1	4.2	0.0	3.4	30.5*	11.8	11.8	51.2*
COc1ccc(Cn2nnnc2C(c2ccc(N(C)C)cc2)N2CCC(C(N)=O)CC2)cc1 (stereo unspecified)	2.4	-0.4	-0.1	-5.0	1.4	-1.6	·
Nc1cccc2c(=O)c3ccccc3[nH]c12	8.7	6.2	22.6	28.8*	-5.3	16.8	-3.4
COc1ccc(C2CC(c3cccs3)=NN2C(=O)CSc2nc3c(cnn3-c3ccccc3)c(=O)[nH]2)cc1 (stereo unspecified)	-4.0	-1.8	1.9	40.3*	-16.7	-3.2	7.3
Cc1ccc(C2CC(c3cccs3)=NN2C(=O)CSc2nc(=O)n3ccc(C)cc3n2)cc1 (stereo unspecified)	-4.8	2.1	4.7	38.0*	·	41.2	51.0*
COc1ccc(C2CC(c3cccs3)=NN2C(=O)CSc2nc(=O)n3ccc(C)cc3n2)cc1 (stereo unspecified)	-1.0	0.7	18.3	46.4*	22.6	13.2	43.8
CCCCc1cc(=O)oc2cc(C)cc(OCC(=O)NCc3ccncc3)c12	3.8	1.8	-0.8	2.1	-4.0	5.2	·
COc1cccc(-c2c(C(=O)N/N=C(\C)c3ccc(Cl)s3)nnn2-c2nonc2N)c1	0.8	-1.6	0.6	32.3*	-5.1	-1.7	14.6
CN(C)C(=O)/C(=C\c1ccncc1)NC(=O)c1ccccc1	-0.4	0.5	0.3	4.0	-1.3	7.2	·
COc1ccc(NS(=O)(=O)c2ccc(Cl)c(N)c2)cc1Br	2.0	-1.7	2.5	-1.3	4.5	3.0	·
COc1cc(C#Cc2c(-c3cncn3C)n(C)c3ccc(-c4cc(OC)c(OC)c(OC)c4)cc23)cc(OC)c1	-3.6	0.0	9.2	24.6	8.4	-43.5	·
Cc1cc(C)c2sc(N(CCCN(C)C)C(=O)c3ccc(S(=O)(=O)N4CCc5ccccc5C4)cc3)nc2c1	-28.1	4.3	-0.1	10.8	·	8.3	·
CC(=O)N1CCN(C(=S)NC(=O)C23CC4CC(CC(C4)C2)C3)CC1	2.3	0.3	-0.2	-6.2	-2.2	9.4	·
CCOc1ncccc1C(=O)NNC(=O)c1cccc(S(=O)(=O)Nc2ccc(OC)cc2)c1	2.4	10.2	0.8	5.5	-3.1	-0.5	·
O=c1oc2ccc3ccccc3c2cc1-c1nnc(-c2ccccc2)o1	-2.0	2.6	7.0	26.0	-4.8	3.7	·
